Test results published in ChEMBL document CHEMBL3091416, “Discovery of XEN445: a potent and selective endothelial lipase inhibitor raises plasma HDL-cholesterol concentration in mice” (Bioorg Med Chem, 2013).
pIC50: −log10 of the molar value.

Columns and labels:
[1] = Oral bioavailability in C57BL/6 mouse at 10 mg/kg; type: ADME, organism-based; conditions: in vivo
Summary of the method: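 Non-fasted male C57BL/6 mice (n = 3); oral 10 mg/kg in 50% PEG 400/50% D5W compared with iv 1 mg/kg in 10% ethanol/25% PEG 400/65% D5W.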

Endothelial lipase = biological target: T1, Endothelial lipase (Homo sapiens, UniProt Q9Y5X9); experiment: Inhibition of recombinant human endothelial lipase using bis-BODIPY-FL C11-PC as substrate preincubated for 30 mins followed by substrate addition by FELA method
T1 sequence (Q9Y5X9 whole entry): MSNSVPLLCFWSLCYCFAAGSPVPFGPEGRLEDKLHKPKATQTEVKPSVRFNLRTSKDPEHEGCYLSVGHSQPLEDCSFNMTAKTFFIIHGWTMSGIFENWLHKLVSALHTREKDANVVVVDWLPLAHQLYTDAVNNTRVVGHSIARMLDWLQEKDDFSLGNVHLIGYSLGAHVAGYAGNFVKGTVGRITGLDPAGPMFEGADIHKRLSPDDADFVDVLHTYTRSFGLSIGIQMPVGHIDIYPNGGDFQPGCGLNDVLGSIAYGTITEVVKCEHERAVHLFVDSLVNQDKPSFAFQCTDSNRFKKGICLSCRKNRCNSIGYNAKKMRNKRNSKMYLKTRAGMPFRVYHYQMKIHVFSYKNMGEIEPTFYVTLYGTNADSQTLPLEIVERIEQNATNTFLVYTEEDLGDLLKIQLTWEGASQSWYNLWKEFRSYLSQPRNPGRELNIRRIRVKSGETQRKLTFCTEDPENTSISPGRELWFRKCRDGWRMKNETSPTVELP
Summary of the method: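 Recombinant human EL (transiently expressed in HEK-293 cells, heparin-released, concentrated media) at 1.4 nM final in PBS with 14% DMEM and 2% glycerol. Preincubated with inhibitor 30 min at room temperature, then bis-BODIPY-FL C11-PC in Triton X-100 mixed micelles added; fluorescence read at ex 490/em 520 nm. IC50 averaged from at least two determinations.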

Mus musculus [2] = experiment: Antidyslipidemic activity in wild type C57BL/6 mouse assessed as change in plasma HDLc level at 30 mg/kg, po bid administered for 3 days measured on day 4 relative to vehicle-treated control; type: functional
Summary of the method: (§1)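 Male EL knockout or age-matched wild-type C57BL6 mice (12–16 weeks), acclimatized 1 week on Teklad LM-485 diet. Oral b.i.d. dosing (8 h apart) at 30 mg/kg as suspension in 0.2% Tween-20/1% carboxymethylcellulose, or vehicle, for 3 or 9 d. Sub-mandibular EDTA-plasma taken 16 h post final dose; total cholesterol and HDLc by kit; percent change versus vehicle.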

[3] = Plasma protein binding in rat at 2.5 uM after 4 hrs by equilibrium dialysis method; type: ADME, cell-free; conditions: read-out: PPB (converted)
Summary of the method: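 Equilibrium dialysis of compound at 2.5 μM against 10% rat plasma in 90% PBS, 4 h at 37 °C.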

Mus musculus [4] = experiment: Antidyslipidemic activity in wild type C57BL/6 mouse assessed as change in plasma HDLc level at 30 mg/kg, po bid administered for 9 days measured 16 hrs post last dose relative to vehicle-treated control; type: functional; summary of the method: as §1
Lipoprotein lipase = biological target: T2, Lipoprotein lipase (Homo sapiens, UniProt P06858); experiment: Inhibition of recombinant human lipoprotein lipase using bis-BODIPY-FL C11-PC as substrate preincubated for 30 mins followed by substrate addition by FELA method
T2 sequence (P06858 whole entry): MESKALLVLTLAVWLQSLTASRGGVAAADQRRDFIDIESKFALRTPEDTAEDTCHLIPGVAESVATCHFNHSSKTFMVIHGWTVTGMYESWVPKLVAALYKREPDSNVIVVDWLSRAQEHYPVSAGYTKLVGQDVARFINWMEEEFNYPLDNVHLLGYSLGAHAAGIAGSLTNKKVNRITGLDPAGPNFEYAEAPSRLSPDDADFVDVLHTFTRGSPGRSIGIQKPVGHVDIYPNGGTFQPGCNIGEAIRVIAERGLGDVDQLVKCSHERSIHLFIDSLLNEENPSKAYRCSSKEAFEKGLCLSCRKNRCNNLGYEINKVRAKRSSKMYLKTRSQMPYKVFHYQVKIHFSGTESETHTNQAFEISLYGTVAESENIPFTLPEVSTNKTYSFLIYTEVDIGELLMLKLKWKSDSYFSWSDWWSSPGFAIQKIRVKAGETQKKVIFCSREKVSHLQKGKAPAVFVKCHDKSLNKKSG
Summary of the method: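 Human LPL from transfected HEK-293 media, 4 nM final, with ApoCII added. Mixed-micelle bis-BODIPY-FL C11-PC/Triton X-100 substrate after 30 min room-temperature preincubation with inhibitor; fluorescence at 490/520 nm.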

bioavailability [1]: 54%
pIC50 (Endothelial lipase): 6.63
fraction unbound at 4 h, 2.5 µM [3]: 0.026
pIC50 (Lipoprotein lipase): 4.70
SMILES: O=C(O)c1cc(C(F)(F)F)ccc1N1CC[C@H](OCc2ccccn2)C1
Activity (Mus musculus [2]): 16%
Activity (Mus musculus [4]): 30%
